PPC-1+TRAIL kill: PPC-1 cancer cell killing with TRAIL present | PPC-1 cells + TRAIL, ATPLite viability luminescence | cell killing (% activity), % at 4 µM or 5 µM | 220,000 tested, 0.41% active | AID 1443;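 active = cell killing above 50% in the first pass at 4 µM, then a duplicate retest at 5 µM averaging 50% or more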;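 note: plate controls were cells with TRAIL plus DMSO for no effect and medium-only wells lacking cells for full effect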
C8 TRAIL sens: sensitizes caspase-8 expressing cells to TRAIL | 360,000 tested, 1% active | inhibition (viability loss, TRAIL sensitization), % at 10 µM | NB7+C8 cells + TRAIL, ATPlite viability luminescence | AID 624354;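 active = compounds causing at least 50% loss of cell viability in the single-dose screen, relative to plate controls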
FLuc stim CS: affects firefly luciferase, flagging false hits in luciferase stimulation screens. P08659. ATPlite luciferase biochemical, luminescence, 10 min; 0 = ATP-free wells, 1 = DMSO control. activation factor at 10 µM. 200,000 tested, under 10 active;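 active = luciferase activation factor, scaled between plate controls, of at least 2 with compound at 10 µM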
Target sequence (P08659 whole entry, looked up): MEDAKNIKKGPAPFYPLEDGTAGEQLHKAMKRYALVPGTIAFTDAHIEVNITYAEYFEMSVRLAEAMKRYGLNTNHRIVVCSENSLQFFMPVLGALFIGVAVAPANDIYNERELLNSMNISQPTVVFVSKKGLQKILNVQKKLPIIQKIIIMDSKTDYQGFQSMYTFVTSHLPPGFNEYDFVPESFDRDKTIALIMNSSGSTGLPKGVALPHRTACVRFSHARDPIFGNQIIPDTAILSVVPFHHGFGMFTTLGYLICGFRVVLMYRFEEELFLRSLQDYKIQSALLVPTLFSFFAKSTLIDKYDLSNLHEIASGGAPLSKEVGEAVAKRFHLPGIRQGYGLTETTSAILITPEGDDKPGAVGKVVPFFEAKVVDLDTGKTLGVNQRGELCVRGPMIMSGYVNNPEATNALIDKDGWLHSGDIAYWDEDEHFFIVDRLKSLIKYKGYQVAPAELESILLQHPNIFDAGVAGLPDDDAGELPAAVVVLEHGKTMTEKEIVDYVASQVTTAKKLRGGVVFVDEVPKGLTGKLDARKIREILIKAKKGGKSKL
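Material: luciferase plus luciferin reagent, cell-free. Medium: PBS buffer for ATP. Also added: ATP substrate, dispensed from a 10.24 µM working solution in PBS. Doses: test compounds dosed from 2 mM stocks in 100% DMSO. Incubation: 10 min post-reagent at room temperature. Technique: light output (luminescence). Read-out basis: luminescence gain marking luciferase activators.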
HSP90 inh: blocks HSP90-mediated luciferase refolding in reticulocyte lysate. 290,000 tested, 0.91% active. inhibition, % at 5.6 µM. AID 1789. Rabbit reticulocyte lysate, luciferase refolding luminescence, 3 h;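 active = inhibition above the screen-wide mean plus 3 SD, computed separately per campaign, cut at about 16% in these data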;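 note: 0% = DMSO wells and 100% = 60 µM geldanamycin wells; inhibitors lower the luminescence because luciferase stays unfolded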
FLuc inhib CS: Photinus pyralis luciferase inhibition counter-screen | AID 1006 | 200,000 tested, 1.5% active | P08659 | inhibition, % at 10 µM | ATPLite firefly luciferase biochemical luminescence, 10 min;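 active = inhibition above about 50% when tested at 10 µM, limit read from the data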
PPC1 cytotox: PPC-1 cell cytotoxicity; shares compounds with PPC-1+TRAIL kill; PPC-1 viability, ATPlite luminescence, overnight; cytotoxicity, % at 5 µM; 1,200 tested, 50% active; AID 1447;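 active = reconfirmed compounds whose average cytotoxicity reaches 50% or more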;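 note: 0% = DMSO-treated cells and 100% = wells holding medium but no cells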
HSP90 inh confirm: confirmation of HSP90 inhibitors. shares compounds with HSP90 inh. rabbit reticulocyte lysate, luciferase refolding luminescence, 3 h. inhibition, % at 5.9 µM. 2,300 tested, 64% active. AID 1846; in the data active = inhibition above about 18%;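 note: 0% = vehicle wells and 100% = reference inhibitor wells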
FLuc counter: firefly luciferase inhibition, HSP90 counter-screen. shares compounds with HSP90 inh. purified native firefly luciferase, luminescence. inhibition, % at 5.9 µM. 2,300 tested, 48% active. AID 1847;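 active = inhibition above the mean inhibition of all tested sample wells plus 3 SD, cut at about 10% in these data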;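 note: 0% = DMSO with luciferase and 100% = wells lacking luciferase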
The depositor's hits bear a star; nt = not tested or not shown. The list is not random: actives were taken first. Their share in the collection is about 2%.

SMILES | PPC-1+TRAIL kill | C8 TRAIL sens | FLuc stim CS | HSP90 inh | FLuc inhib CS | HSP90 inh confirm | FLuc counter | others
CC(C)C[C@H]1COc2cc(N3CCN(C)CC3)ccc2S(=O)(=O)N1 | nt | -6 | nt | nt | nt | nt | nt
CCC(COC(=O)NC)NC(=O)Oc1cccc(C)c1 (stereo unspecified) | 28 | -10 | 1.1 | 0 | -7 | nt | nt
COc1ccc(N/N=C/c2c(O)n(-c3ccc(C)c(C)c3)c(=O)[nH]c2=O)cc1 | 0 | 10 | 1 | 19* | -4 | 29* | -6
CCOP(=S)(NN(Cc1ccccc1)C(=O)c1ccccc1)OCC | 40 | 3 | 1 | 42* | -4 | 5 | 0
CN1CCN(c2cccc3c2C(=O)c2ccccc2C3=O)CC1 | 2 | -7 | 1 | 19* | -2 | 20* | 1
Cc1nc2c(=O)n(C)c(=O)nc-2n(C)n1 | 66* | 96* | 0.9 | 78* | 5 | 80* | 83* | PPC1 cytotox=62*
CN1CCC2(O)OCCCC2C1 (stereo unspecified) | 16 | -3 | nt | 1 | nt | nt | nt
CCNc1nc(NC(C)(C)C)nc(SC)n1 | nt | -13 | nt | nt | nt | nt | nt
Nc1ccccc1Cl | nt | -6 | nt | nt | nt | nt | nt
O=C1NCN(c2ccccc2)C12CCN(C(CCc1ccccc1)c1nnnn1-c1ccc3c(c1)OCCO3)CC2 (stereo unspecified) | nt | 6 | nt | nt | nt | nt | nt
Cc1ccc(OCCOc2cccc(C=C3C(=O)NC(=O)NC3=O)c2)c(C)c1 | nt | 17 | nt | 23* | nt | 39* | 17*
CCOC(=O)c1c(C)[nH]c(C)c1C(=O)C(Cc1ccccc1)N(C)C (stereo unspecified) | nt | 5 | nt | 22* | nt | -1 | -6
O=C1CC(c2cccnc2)=NN1c1ccccc1 | 11 | -9 | 1 | 28* | -2 | 3 | 0
COCCCn1c(N)c(C(=O)OCCOC)c2nc3ccccc3nc21 | 28 | -1 | 1 | 22* | -1 | -2 | -4
COc1cc2[nH]c(C(=O)N3CCC4(CC3)OCCO4)cc2c(OC)c1OC | nt | -13 | nt | -1 | nt | nt | nt
CCOC(=O)[C@]12Cc3cc(Cl)ccc3[C@H]1N(C)C(=O)c1ccccc12 | nt | 7 | nt | nt | nt | nt | nt
O=C(O)CC1OCC=C2CN3CCC45C6=CC(=O)C(=O)C([N+](=O)[O-])=C6NC4C1C2CC35 (stereo unspecified) | -4 | -25 | nt | 35* | nt | 72* | -2
Cc1ccccc1[N+](=O)[O-] | nt | -3 | nt | nt | nt | nt | nt
COc1ccccc1-n1c(-c2cccs2)nc2ccccc2c1=O | 24 | -2 | 1.1 | 17* | -6 | 0 | -10
CN1CCN2c3ccc(N)cc3CC3(C(=O)NC(=O)NC3=O)C2C1 (stereo unspecified) | 0 | -5 | nt | 20* | nt | -1 | -15
O=C(NCC(c1cccnc1)N1CCOCC1)Oc1ccccc1 (stereo unspecified) | -7 | -2 | 1.1 | -2 | -5 | nt | nt
COc1ccc2c(c1)C13CCN4CC5=CCOC6CC(=O)N2C1C6C5CC43 (stereo unspecified) | nt | 2 | nt | nt | nt | nt | nt
O=[N+]([O-])c1ccc(N2CCOCC2)c2cccnc12 | -9 | -12 | 1 | 0 | -3 | nt | nt
CN1C(=O)N(C)C(=O)C2(Cc3cc(N)ccc3N3CCN(c4ccccc4F)CC32)C1=O (stereo unspecified) | 1 | nt | 1 | 2 | -4 | nt | nt
CCOc1cc(/C=C2\C(=O)NC(=O)N(CCc3ccc(F)cc3)C2=O)ccc1O | 3 | -2 | nt | 38* | nt | 7 | 8
SMILES | PPC-1+TRAIL kill | C8 TRAIL sens | FLuc stim CS | HSP90 inh | FLuc inhib CS | HSP90 inh confirm | FLuc counter | others
Cc1ccccc1-n1c(O)c(/C=N/NC(=O)c2ccccc2O)c(=O)[nH]c1=S | 2 | 10 | nt | 21* | nt | 52* | 48*
O=C(C[N+]12CCN(CC1)CC2)NCCc1ccc(Cl)cc1Cl | 33 | 2 | 1 | 2 | -3 | nt | nt
Cc1cc(=O)oc2cc(OCC(=O)N3CCN(Cc4ccc5c(c4)OCO5)CC3)ccc12 | nt | 5 | nt | -1 | nt | nt | nt
CNC(=O)Oc1ccc(-c2cn3cc(C)ccc3n2)cc1 | 88* | 93* | 0 | 56* | 97* | 68* | 52*
c1ccc(-c2ccc(CN3Cc4ccccc4-n4nncc4C3)cc2)cc1 | nt | 16 | nt | nt | nt | nt | nt
CC(C)(C)c1ccc(O)c(N=Cc2c(O)ccc3ccccc23)c1 | nt | 8 | nt | 30* | nt | 30* | -6
CCOC(=O)c1c(NS(=O)(=O)c2ccccc2)n(CCCOC)c2nc3ccccc3nc12 | 12 | 8 | 1 | 22* | -4 | 7 | -4

Assay outcomes deposited in PubChem by several laboratories.
